Results taken from ChEMBL document CHEMBL6103596, “Design, Synthesis, and Biological Evaluation of BODIPY-Caged Resiquimod as a Dual-Acting Phototherapeutic” (J Med Chem, 2025).
Active and inactive are the calls of the source. The rule behind the calls is not given here.

How the values were obtained:
[1] = Thermal stability of compound in DMSO-d6 at 37.5 degree C measured before 24 hrs by 1H NMR spectroscopy analysis; assay type: physicochemical
Outline: (§1)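 Compound in DMSO-d6 followed by 1H NMR. Degradation taken from the intensity of three signals (one resiquimod, one BODIPY, and the linkage NH), each relative to the DMSO-d6 internal standard, and the three averaged.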

[2] = Dark toxicity in human A549 cells assessed as cell viability at 10 uM under dark condition and measured after 72 hrs by CCK-8 method relative to control; assay type: cell-based; settings: read-out: Activity
Outline: (§2)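 A549, HaCaT and HeLa cells seeded at 2 × 10^3 cells/well in phenol red-free DMEM with 10% FBS. After 24 h, medium replaced with 1% DMSO containing 10 μM compound. After 90 min, one plate kept dark and one exposed to 530 or 650 nm LED (30 mW) for 15 min. Plates incubated 72 h, then CCK-8 read at 450 nm. Viability taken relative to dark control. Triplicates (HaCaT six).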

[3] = Induction of superoxide anion radical assessed as DMPO-O2 radical adduct formation under light irradiation measured after 10 mins by ESR spectra analysis; assay type: functional
Outline: (§3)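 ESR spectra recorded with DMPO as spin trap to detect superoxide and/or hydroxyl radical adducts, before and after 10 min irradiation of compound.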

[4] = Photosensitizing ability of the compound assessed as singlet oxygen quantum yield under 600nm monochromatic light irradiation by DPBF based assay relative to control; assay type: functional
Outline: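 Singlet oxygen generation followed by the decrease in DPBF absorbance under irradiation. DPBF (20–25 μm) used at 5–10-fold excess over compound (2.5–5 μm).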

[5] = Thermal stability of compound in DMSO-d6 at 37.5 degree C measured after 1 day by 1H NMR spectroscopy analysis relative to control; assay type: physicochemical; settings: 24 h; outline: as §1
[6] = Thermal stability of compound in DMSO-d6 at 37.5 degree C measured after 3 days by 1H NMR spectroscopy analysis relative to control; assay type: physicochemical; settings: 72 h; time 3 day; outline: as §1
[7] = Phototoxicity in human HaCaT cells assessed as cell viability at 10 uM under 530 ot 650nm 30 mW LED light irradiation and measured after 72 hrs by CCK-8 method relative to control; assay type: functional; settings: light or radiation study, read-out: Activity; outline: as §2
[8] = Dark toxicity in human HaCaT cells assessed as cell viability at 10 uM under dark condition and measured after 72 hrs by CCK-8 method relative to control; assay type: cell-based; settings: read-out: Activity; outline: as §2
[9] = Upregulation of iNOS mRNA expression in mouse RAW264.7 cells assessed as fold change at 100 nM preincubated with NAC followed by compound addition and measured after 30 mins under 650nm LED light irradiation by real-time PCR analysis; assay type: functional; settings: 0.5 h
Outline: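 RAW264.7 cells seeded at 0.3 million per 35 mm dish. Next day, pretreated with 10 mM N-acetyl-cysteine for 30 min, then given 100 nM compound and 650 nm LED light for 30 min. Total RNA taken 24 h later and reverse transcribed with random primers. SYBR real-time PCR run for 40 cycles (95/60/72 °C). Quantities calculated by the Ct method. Results given as fold change, means ± SD.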

[10] = Induction of hydroxyl radical assessed as DMPO-OH radical adduct formation under dark condition measured after 10 mins by ESR spectra analysis; assay type: functional; outline: as §3

For `CCOCc1nc2c(NC(=O)OCC3=C4C(C)=CC(/C=C/c5ccc(OCCOCCOCCOC)cc5)=[N+]4[B-](C)(C)n4c(/C=C/c5ccc(OCCOCCOCCOC)cc5)cc(C)c43)nc3ccccc3c2n1CC(C)(C)O`, the Activity [1] was “Not_active”, the viability at 72 h, 10 µM [2] was 2% and the Activity [3] was “inactive”. For the same compound, the Activity [4] was 1.2%, the Activity [5] was 7% and the Activity [6] was 15%. For the same compound, the viability at 10 µM [7] was 41%, the viability at 72 h, 10 µM [8] was 2% and the “fold change (FC)” value [9] was ~4. The Activity [10] was “inactive”.
